Sampled rows, rich in hits. Any-hit rate of the full collection: about 2.4%.
NPY-Y2 PAM-ag: potentiators or agonists of human neuropeptide Y receptor Y2; P49146; AID 1359; cells expressing NPY-Y2, potentiator/agonist read-out; 220,000 compounds, 0.45% hits; activation, % at 3.6 µM; in the data active means activation above about 27%;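 further: cells stimulated with NPY near EC25 plus isoproterenol at EC100; 0% = vehicle plus submaximal agonist and 100% = vehicle plus saturating agonist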
S1P4 antag: antagonists of human S1P4 receptor | O95977 | S1P4-expressing cells, antagonist mode, reporter read-out | inhibition, % at 4.98 µM | 220,000 compounds, 0.26% hits | AID 1510; in the data active means inhibition above about 29%;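 further: 0% = wells stimulated with agonist and 100% = vehicle wells without agonist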
Target sequence (O95977 whole entry, looked up): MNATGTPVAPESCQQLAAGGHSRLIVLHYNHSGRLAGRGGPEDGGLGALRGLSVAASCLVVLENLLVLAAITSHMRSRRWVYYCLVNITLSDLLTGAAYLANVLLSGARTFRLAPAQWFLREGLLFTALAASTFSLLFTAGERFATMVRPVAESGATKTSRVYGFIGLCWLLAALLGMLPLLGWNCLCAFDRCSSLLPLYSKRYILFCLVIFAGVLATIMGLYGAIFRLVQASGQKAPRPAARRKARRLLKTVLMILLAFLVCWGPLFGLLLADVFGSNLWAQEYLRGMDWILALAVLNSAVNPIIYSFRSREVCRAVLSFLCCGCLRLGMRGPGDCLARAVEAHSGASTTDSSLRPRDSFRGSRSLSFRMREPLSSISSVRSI
NPY-Y1 antag: blocks the human neuropeptide Y Y1 receptor; AID 1040; 200,000 compounds, 1% hits; HEK293-CNG Y1 cells, membrane potential fluorescence; NPY at EC95, then isoproterenol; inhibition, % at 3.6 µM;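 active means inhibition above the campaign mean inhibition of all tested compounds plus 3 SD, cut at about 20% in these data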;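 further: 0% = DMSO wells given NPY plus isoproterenol and 100% = isoproterenol alone without NPY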
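Assay system: HEK293 cells with Y1 receptor plus CNG channel | Probe or stimulus: NPY (25 nM), isoproterenol (1 µM), Ro 20-1724 (25 µM) | Timing: Compound incubation 1 h at room temperature, readout 45 min post-stimulation | Measured by: Membrane-potential fluorescent dye readout | Benchmarks: High control isoproterenol alone, low control NPY with isoproterenol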
S1P4 agonist: activates the human S1P4 receptor. O95977. S1P4-expressing cell line, agonist reporter assay. activation, % at 4.98 µM. 220,000 compounds, 0.35% hits. AID 1509; in the data active means activation above about 11%;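 further: 0% = DMSO vehicle and 100% = reference agonist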
NPY-Y2 antag: NPY-Y2 (human) receptor antagonism; inhibition, % at 2.7 µM; 140,000 compounds, 0.99% hits; NPY-Y2 expressing cells, antagonist mode; AID 793;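 further: 0% = vehicle with agonist challenge and 100% = reference antagonist with challenge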
NPY1 pot ag: potentiators or agonists of human neuropeptide Y receptor Y1 | NPY-Y1 expressing cells, potentiator/agonist activation | activation, % at 3.6 µM | 220,000 compounds, 0.37% hits | AID 1304; in the data active means activation above about 33%, passing the limit was not always enough;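 further: cells stimulated with NPY at EC10 then isoproterenol at EC100; 0% = low agonist plus stimulus and 100% = saturating agonist plus stimulus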
NPY1 antag conf: confirmation of human neuropeptide Y receptor Y1 antagonists. HEK293-CNG NPY-Y1, membrane potential fluorescence, cAMP; NPY challenge against isoproterenol-raised cAMP. shares compounds with NPY-Y1 antag. inhibition, % at 3.6 µM. 1,200 compounds, 21% hits; in the data active means inhibition above about 20%;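 further: 0% = vehicle with agonist plus stimulus and 100% = stimulus alone without agonist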
NPY-Y2 antag ct: human NPY-Y2 antagonism in NPY-Y1 counter-screen; shares compounds with NPY-Y1 antag; HEK293 NPY-Y2 CNG membrane potential fluorescence; cells given NPY, then isoproterenol; inhibition, % at 3.6 µM; 1,200 compounds, 28% hits;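 further: 0% = DMSO with agonist challenge and 100% = reference antagonist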
Numbers without * were called inactive; . = no result shown. Unless noted, no stated cut-off is given here; in the data, active means inhibition above about 17%; inactive means the rest.

SMILES	NPY-Y2 PAM-ag	S1P4 antag	NPY-Y1 antag	S1P4 agonist	NPY-Y2 antag	NPY1 pot ag	NPY1 antag conf	NPY-Y2 antag ct
O=C(NC1CCCC1)C(c1ccco1)N(Cc1ccccc1)C(=O)c1csnn1 (centres undefined)	-1	-5	30*	-2	14	0	4	5
O=[N+]([O-])c1ccc(N/N=C/c2cn(Cc3ccc(F)cc3)c3ccccc23)nc1	4	3	3	0	2	21	.	.
Cc1[nH]n(-c2ccccc2)c(=O)c1C(=O)c1ccc([N+](=O)[O-])cc1	0	-10	0	1	.	7	.	.
O=C(Nc1nc2ccccc2[nH]1)c1cccs1	-10	0	-3	1	.	-5	.	.
COc1cccc(C2=NOC(C(=O)NCc3cccs3)C2)c1 (centres undefined)	-48	4	30*	0	7	-13	3	15
O=C(c1ccco1)N1CCN(S(=O)(=O)c2ccc(S(=O)(=O)NC3CCCC3)cc2)CC1	8	-1	20*	2	11	-17	4	2
CCCCC(O)(CCCC)C(=O)NN(C(=O)OC)c1ccccc1	6	1	26*	2	8	-6	25*	11
O=C(NC1CCCCC1)C(c1ccc2ncccc2c1)N(Cc1cccs1)C(=O)c1cccs1 (centres undefined)	3	-7	32*	0	3	-10	5	6
O=C(NC(N1CCOCC1)C(Cl)(Cl)Cl)c1ccc(F)cc1 (centres undefined)	-2	-14	53*	-1	.	-1	0	0
CCN1/C(=C/C=C/c2oc3ccc4ccccc4c3[n+]2CC)Oc2ccc3ccccc3c21	-28	3	35*	0	.	-24	30*	30*
Cc1ccc2c(c1)-c1c(ssc1=S)C(C)(C)N2C(=O)CSC1=NCCS1	24	5	-7	0	-6	14	.	.
Cc1ccc(C(=O)NC(=S)Nc2ccc(Oc3ccc(Cl)cc3)cc2)cc1	3	-3	2	1	1	-10	.	.
CC1=CC(C)(C)N(C(=O)CCl)c2cc(C)ccc21	2	-6	0	4	.	8	.	.
O=C(O)CSc1ccc2ccccc2n1	-23	5	20*	-1	10	-29	5	11
O=c1[nH]c(CSc2nnc(-c3ccccc3)n2C2CCCCC2)nc2ccccc12	10	-14	30*	1	0	-4	-2	0
O=C(CCC1CC(=O)Nc2ccccc21)NCc1ccccc1 (centres undefined)	10	0	10	2	3	-7	.	.
CO/N=C\C(=N\Nc1ccc(OC)cc1)C(=O)c1ccccc1	-23	-1	23*	0	11	-63	6	9
Fc1ccc(C(c2nnnn2Cc2ccco2)N2CCN(C3CCCCC3)CC2)cc1 (centres undefined)	-4	7	29*	0	13	-24	13	10
Cc1ccc(S(=O)(=O)Nc2cc(C)nn2-c2ccccc2)cc1	7	-23	33*	-2	2	-11	-1	-1
COc1ccc(-c2cc(C(=O)Nc3ccccc3N3CCOCC3)c3ccccc3n2)cc1OC	-40	4	30*	0	.	-41	17	14
CC1=[N+]([O-])C(C)(C)N(O)C1(C)C	17	-13	.	1	.	-13	.	.
OC(COc1ccc2c(c1)CCC2)CN1CCN(c2ccccc2F)CC1 (centres undefined)	-30	6	26*	-1	10	-25	13	16
O=C1c2ccccc2C(=O)N1/N=C/c1ccc(Oc2ccc([N+](=O)[O-])cn2)cc1	1	-2	1	-1	.	-8	.	.
Cc1ccc2nc(Cl)c(/C=C/C(=O)c3ccco3)cc2c1	-8	3	.	1	.	3	.	.
COc1ccc(CCNC(=O)Nc2cccc([N+](=O)[O-])c2)cc1	-5	-7	3	1	.	9	.	.
SMILES	NPY-Y2 PAM-ag	S1P4 antag	NPY-Y1 antag	S1P4 agonist	NPY-Y2 antag	NPY1 pot ag	NPY1 antag conf	NPY-Y2 antag ct
CN(C)CCCNC(=O)c1cc(C(=O)c2ccc(F)cc2)c[nH]1	11	3	1	-1	.	-14	.	.
O=C(CCCCn1c(=O)[nH]c2ccccc2c1=O)N1CCN(c2cccc(C(F)(F)F)c2)CC1	4	-4	21*	0	2	-56	3	3
COCCNc1nc(-c2ccc(OC)cc2)c(-c2ccc(OC)cc2)s1	11	-16	-1	1	.	4	.	.
CC(C)N(CCNCC(O)COc1ccc(C(C)(C)c2ccccc2)cc1)C(C)C (centres undefined)	-6	-23	25*	1	.	-22	14	26*
O=C(NC(Cc1ccccc1)C(=O)O)/C(=C/c1ccc([N+](=O)[O-])cc1)NC(=O)c1ccccc1Br (centres undefined)	-15	1	-2	1	.	2	.	.
COc1ccc(N(C(=O)C2CCCCC2)S(=O)(=O)c2cccc3cccnc23)cc1	-7	14	31*	-1	.	-2	21*	7
CCN(Cc1ccccc1)C(c1cccc(C#N)c1)c1nnnn1C(C)(C)C (centres undefined)	-14	10	33*	0	8	-14	3	5
Cn1nc(C(=O)Nc2nc(-c3ccc(F)cc3)cs2)ccc1=O	-1	-2	.	-3	.	-11	.	.
COc1ccc(N(C(=O)c2cnsn2)C(C(=O)NC2CCCCC2)c2ccncc2)cc1 (centres undefined)	-9	-6	17	-2	1	-10	.	.
O=C(NC1CCCC1)C(c1ccncc1)N(Cc1ccccc1)C(=O)c1ccc(-c2ccccc2)[nH]1 (centres undefined)	2	-7	1	0	9	-6	.	.
CCOC(=O)C1=C(C)NC2=C(C(=O)CCC2)C1c1cn(Cc2ccc(Cl)cc2Cl)nc1-c1ccccc1 (centres undefined)	-16	13	35*	-1	12	-46	30*	39*
COc1ccc(S(=O)(=O)N2CCC(O)(c3cccnc3)CC2)cc1OC	-2	2	3	-1	.	3	.	.
CC1CC(C)CN(C2CCN(Cc3cccnc3)CC2)C1 (centres undefined)	8	-7	21*	-3	1	0	0	4
Cc1cc(N2CCN(c3ccccc3)CC2)n2nnnc2n1	11	-16	-1	1	4	-8	.	.
Cc1ccccc1OCCCn1c(=O)sc2ccccc21	-12	-1	27*	0	11	-54	5	7
COc1ccc(Nc2nc3ccccc3nc2NS(=O)(=O)c2cccs2)c(OC)c1	9	-6	.	-1	.	45	.	.
COc1cccc(-n2nnc3c(=O)n(Cc4ccccc4F)cnc32)c1	-10	-22	30*	2	12	-48	9	7
Cc1ccc(-c2cc(C(=O)Nc3c(C)n(C)n(-c4ccccc4)c3=O)[nH]n2)c(O)c1C	5	-5	.	0	.	28	.	.

Compound activity (PubChem BioAssay)
